The list is not random: actives were taken first. Their share in the collection is about 2.5%.
DNMT1 inh – human DNMT1 methyltransferase inhibitors, primary screen, biochemical, molecular beacon, fluorescence, HinP1I cleavage, uHTS; inhibition (reported as % activation of signal), % at 10 µM; 360,000 tested, 0.83% active; DNA (cytosine-5)-methyltransferase 1 (Homo sapiens), P26358; in the data active means inhibition above about 50%
HCV NS3 hel inh – inhibitors of HCV NS3 helicase, primary screen, biochemical, Cy5 molecular beacon fluorescence. Hepatitis C virus NS3 helicase. NS3 helicase DNA unwinding. AID 1800, 2009. inhibition, % at 10.9 µM. 290,000 tested, 0.56% active;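 active means inhibition above the mean of all tested compounds plus 3 SD, set per campaign, cut at about 35% in these data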;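 further: 0% = DMSO wells and 100% = thioflavine S control wells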
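Compound dosing – single dose, 10.9 µM nominal final, DMSO 0.8% final · System – NS3 helicase fragment of HCV · Buffer or medium – MOPS pH 6.5, MgCl2, DTT, Tween20, BSA · Signal – Cy5 beacon fluorescence read at start and 1 h · Also added – annealed dual-labelled DNA beacon duplex, ATP-started · Schedule – 1 h at 25 °C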
Pemphigus Ab inh – inhibitors of pemphigus antibody binding to DSG3, primary screen, biochemical, bead-based, flow cytometry, scFv-GFP; Desmoglein-3 (Homo sapiens), P32926; 310,000 tested, 0.48% active; DSG3-coupled beads, scFv-anti-DSG3-GFP binding; stronger effect = lower value; AID 588358, 2011; binding (percent of control), % at 10 µM;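 active means binding more than 3 SD below its plate's average and above zero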;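 further: hits lower antibody fragment binding to DSG3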
UHRF1 MBD2 ctr – UHRF1 methylated DNA binding inhibitors, primary screen, counter-screen for MBD2 inhibitor project, biochemical, TR-FRET, human UHRF1, single concentration; 370,000 tested, 0.75% active; E3 ubiquitin-protein ligase UHRF1 (Homo sapiens), Q96T88; inhibition, % at 4.4 µM; UHRF1 binding to methylated oligo; AID 687016, 2013; in the data active means inhibition above about 21%;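 further: UHRF1 SRA domain binding a hemimethylated CpG hairpin DNA probe; 0% = median of test compound wells and 100% = reference inhibitor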
Target sequence (Q96T88 whole entry, looked up, the tested form may be a part): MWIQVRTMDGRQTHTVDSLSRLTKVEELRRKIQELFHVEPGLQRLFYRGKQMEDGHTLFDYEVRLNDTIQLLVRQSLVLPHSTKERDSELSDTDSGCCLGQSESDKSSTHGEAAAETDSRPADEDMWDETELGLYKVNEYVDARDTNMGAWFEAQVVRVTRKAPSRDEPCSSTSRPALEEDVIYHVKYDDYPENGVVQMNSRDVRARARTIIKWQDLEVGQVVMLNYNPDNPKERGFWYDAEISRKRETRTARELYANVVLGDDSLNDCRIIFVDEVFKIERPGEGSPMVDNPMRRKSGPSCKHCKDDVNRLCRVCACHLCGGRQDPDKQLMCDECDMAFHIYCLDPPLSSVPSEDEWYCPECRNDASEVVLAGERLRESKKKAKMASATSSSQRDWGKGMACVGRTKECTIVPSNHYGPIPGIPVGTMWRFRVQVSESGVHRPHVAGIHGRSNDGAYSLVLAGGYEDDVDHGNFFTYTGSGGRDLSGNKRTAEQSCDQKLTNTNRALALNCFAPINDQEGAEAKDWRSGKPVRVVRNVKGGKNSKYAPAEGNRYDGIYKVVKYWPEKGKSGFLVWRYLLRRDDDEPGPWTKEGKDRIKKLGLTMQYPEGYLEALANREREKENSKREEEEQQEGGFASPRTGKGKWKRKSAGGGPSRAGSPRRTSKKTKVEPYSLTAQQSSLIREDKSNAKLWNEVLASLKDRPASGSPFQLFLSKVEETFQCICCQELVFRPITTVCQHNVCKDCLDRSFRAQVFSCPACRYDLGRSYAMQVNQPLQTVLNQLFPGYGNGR
MBD2 inh – inhibitors of MBD2 binding to methylated DNA, primary screen, biochemical, TR-FRET, DNA-binding domain, human. Methyl-CpG-binding domain protein 2 (Homo sapiens), Q9UBB5. MBD2 binding to methylated oligonucleotide. inhibition, % at 4.4 µM. 370,000 tested, 0.31% active. AID 686964, 2013; in the data active means inhibition above about 13%
SUMO1-SIM PPI – modulators of SUMO1 protein-protein interactions, primary screen, biochemical, uHTS; Small ubiquitin-related modifier 1 (Homo sapiens), P63165; SUMO1 binding to a labelled peptide, TR-FRET, 1 h; inhibition, % at 20 µM; 360,000 tested, 0.33% active; AID 602429, 2012
NS3 hel confirm – HCV NS3 helicase inhibitors, retest, confirmation, biochemical, Cy5 molecular beacon fluorescence, triplicate. shares compounds with HCV NS3 hel inh. NS3 helicase DNA unwinding. inhibition, % at 10.9 µM. 1,600 tested, 31% active. AID 1943, 2009;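 active means inhibition above the mean of all tested compounds plus 3 SD, cutoff set per campaign, cut at about 36% in these data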
FID counter trip – compounds displacing fluorescent DNA intercalator, artefact control for HCV NS3 helicase inhibitor project, biochemical, FID fluorescence, triplicate; inhibition, % at 7.9 µM; shares compounds with HCV NS3 hel inh; DNA fluorescent intercalator displacement; 1,600 tested, 4% active; AID 1945, 2009;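 further: 0% = vehicle and 100% = reference compound; higher means more displacement of ethidium bromide from the DNA hairpin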
* = called active by the depositor; ? = inconclusive; . = no result given. Unless noted, no stated cut-off is given here; in the data, active means inhibition above about 37%; inactive means the rest.

SMILES | DNMT1 inh | HCV NS3 hel inh | Pemphigus Ab inh | UHRF1 MBD2 ctr | MBD2 inh | SUMO1-SIM PPI | NS3 hel confirm | FID counter trip
CCCCSc1oc(-c2ccco2)nc1S(=O)(=O)c1ccccc1 | -6.9 | -4.8 | . | -0.8 | 5.2 | -1.0 | . | .
N#CC1=C(N)S[C@@H](C(=O)c2ccc(F)cc2)[C@@H]1c1cccs1 | -13.9 | 38.8* | 102.2 | 15.5 | 2.8 | -3.8 | 6.7 | 16.0
Cc1cccc(CNCc2ccccc2)c1 | 0.2 | 38.5* | 94.9 | 2.7 | -2.1 | -0.3 | -9.8 | 8.9
Cc1cc(N2C(=O)C(O)=C(C(=O)c3cc4ccccc4o3)C2c2ccc(Br)cc2)no1 (stereo not drawn) | -21.2 | 42.0* | ? | -0.7 | 0.4 | -16.8 | 121.8* | 0.1
CC(/C=N/Nc1ccc2nncn2n1)=C\c1ccccc1 | 1.8 | -4.6 | 113.8 | 1.3 | -1.9 | -17.1 | . | .
CN(C)S(=O)(=O)c1cccc(NC(=S)N/N=C/c2ccc(O)c(O)c2O)c1 | -5.5 | 40.6* | 93.3 | 14.7 | 3.6 | 26.7 | 10.9 | 50.0*
O=C(NCC(=O)N1CCOCC1)c1ccc(Cl)c(Cl)c1 | -0.3 | . | 144.6 | 0.6 | -1.7 | 0.3 | . | .
Cc1ccc(-c2csc(N/N=C/c3ccco3)n2)c(C)c1 | -5.7 | 39.7* | 100.1 | -2.8 | 0.6 | 3.4 | -9.6 | 10.1
C=CCSC1=N/C(=C\c2cc(OCC)c(OC(C)=O)c([N+](=O)[O-])c2)C(=O)S1 | 11.7 | 49.6* | 126.1 | 18.7 | -1.6 | 20.2 | 91.8* | 15.7
Cc1ccc(C)c(NS(=O)(=O)c2ccc3c(c2)NC(=O)CCS3)c1 | 0.7 | -9.5 | . | 2.2 | 2.0 | 0.8 | . | .
Cc1cc(C(=O)NCc2cccs2)no1 | 1.4 | 2.1 | 104.1 | 6.0 | -0.3 | -1.9 | . | .
O=C(COc1ccc2ccccc2c1)N[C@@H](C(=O)O)c1ccc(O)cc1 | 0.6 | 43.1* | 95.8 | 0.1 | -3.4 | -1.4 | -29.3 | -3.5
Cc1oc(CC(C)C)cc1C(=O)NCCCC(=O)O | -5.0 | -0.4 | 97.5 | -1.6 | -3.0 | -0.5 | . | .
CN(C)c1ccc(NC(=O)Oc2ccccc2)cc1 | -2.5 | 43.5* | 105.4 | -4.7 | -5.5 | 0.9 | -5.4 | 0.5
O=C(Nc1cc(Cl)ccc1N1CCOCC1)c1cnccn1 | -0.8 | -3.3 | 79.4 | 6.0 | 6.3 | 2.0 | . | .
O=C(/C=C/c1cccs1)Nc1ccc(N2CCOCC2)c(S(=O)(=O)Nc2cc(Cl)ccc2Cl)c1 | -2.0 | 1.6 | 112.5 | 6.8 | 10.0 | 4.4 | . | .
Cc1onc(-c2ccccc2Cl)c1C(=O)NC(=S)Nc1ccccc1F | -4.6 | -15.9 | 104.8 | 7.2 | 0.4 | 0.3 | . | .
O=C(Nc1nnc(CCN2CCCCC2)s1)c1ccccc1 | -2.3 | 21.9 | . | -0.4 | 2.0 | 1.1 | . | .
CCOC(=O)C1(C)C=C(Nc2ccc(O)cc2)C(=O)N1c1ccc(O)cc1 (stereo not drawn) | -9.9 | 37.8* | 98.5 | 5.3 | -5.6 | 2.1 | -10.2 | 14.0
COc1ccc(-n2nnnc2-c2ccccc2)cc1 | -0.2 | -4.3 | 108.5 | 3.3 | 3.6 | -2.6 | . | .
COc1ccc(CCNC(=O)C(=O)NCC2OCCN2S(=O)(=O)c2ccccc2)cc1 (stereo not drawn) | -1.6 | 37.1* | 100.1 | -1.0 | -2.7 | -3.0 | -11.5 | -47.3
O=C(COc1ccccc1)Nc1nnc(-c2ccc(F)cc2)o1 | 1.4 | 60.4* | 104.5 | 0.7 | -2.0 | 4.3 | -20.2 | -14.8
CC1Sc2ccc(S(=O)(=O)CCC(=O)NC3CCCC(C)C3C)cc2NC1=O (stereo not drawn) | -0.1 | 53.9* | 100.0 | -0.5 | 0.7 | 3.4 | -13.1 | -31.3
COc1cc([N+](=O)[O-])cc(/C=N/NC(=O)C(C)Nc2cccc3ccccc23)c1O (stereo not drawn) | -20.3 | 36.6* | 102.3 | -5.2 | 1.4 | -16.9 | 38.8* | 15.6
COc1ccc(/C(O)=C2/C(=O)C(=O)N(c3ccccn3)C2c2cccc(Cl)c2)cc1 (stereo not drawn) | 1.7 | 44.5* | 89.8 | 0.2 | -0.1 | -19.1 | 44.0* | -30.4
SMILES | DNMT1 inh | HCV NS3 hel inh | Pemphigus Ab inh | UHRF1 MBD2 ctr | MBD2 inh | SUMO1-SIM PPI | NS3 hel confirm | FID counter trip
O=C(c1ccccc1)N1CCN(Cc2ccccc2)CC1 | 5.6 | -4.3 | 105.5 | 3.6 | 1.3 | -3.0 | . | .
Oc1c(Br)cc(Cl)cc1C=Nc1ccc(N2CCOCC2)cc1 | 3.2 | 42.8* | 93.2 | 2.1 | -3.9 | -2.5 | 13.2 | 13.1
CC(=O)CN1Cc2ccccc2/C1=N\C(=O)Nc1ccccc1 | -6.0 | 4.3 | 83.1 | 0.5 | 0.1 | 14.6 | . | .
N#C/C(=C\c1cccs1)C(=O)c1ccccc1Cl | . | 40.5* | 101.0 | -1.3 | 2.2 | . | -26.4 | 7.1
O=C(CNC(=O)c1ccco1)OCc1ccc(C(=O)Oc2ccccc2)cc1 | 6.3 | -2.0 | 98.1 | 9.6 | 8.0 | 4.2 | . | .
COc1ccccc1-n1c(SCC(=O)NC(C)(C)C)nc(O)cc1=O | 6.0 | 36.3* | 99.8 | -4.0 | 0.5 | 4.3 | -17.9 | 3.4
O=C1CC(=O)N(c2ccccc2)N1c1ccccc1 | 4.2 | 38.4* | 100.1 | -1.5 | 0.5 | 1.6 | 16.3 | -7.2
Cc1ccc(C(=O)C2=C(O)C(=O)N(Cc3ccccc3)C2c2cccnc2)o1 (stereo not drawn) | 3.7 | -0.7 | 100.1 | . | . | -13.5 | . | .
CC(=O)N=c1c(C#N)cc2c(=O)n3ccccc3nc2n1CCCOC(C)C | 8.4 | 25.8 | 101.9 | -5.2 | -2.3 | -21.1 | . | .
CCOc1ccc(-n2nc3cc(C)c(N)cc3n2)cc1 | -7.8 | 63.3* | 93.0 | 1.4 | 0.8 | -1.1 | -9.2 | -0.1
O=C(O)Cn1c2c(c3ccccc31)CSc1ccc(Cl)cc1-2 | 2.8 | 36.5* | 107.3 | -1.6 | -5.2 | 5.0 | 83.5* | -10.5
COC(c1ccc(Cl)cc1)(c1ccc(Cl)cc1)C(Oc1nc(C)cc(C)n1)C(=O)O (stereo not drawn) | -2.2 | 36.9* | 113.1 | 1.5 | -0.3 | -0.8 | 36.2* | -4.2
CC(C)c1cc(=O)n2[nH]c(SCc3ccc(Cl)cc3)nc2n1 | -1.5 | 44.8* | 97.4 | 1.2 | 2.8 | 12.6 | -5.5 | -24.4

Screening data from PubChem BioAssay.
